Assay outcomes: PubChem BioAssay, several laboratories
Most compounds without a hit are left out; they make up all but 4.3% or so of the library.
Yeast superoxide: yeast age-related superoxide inhibition as caloric restriction mimetic. S. cerevisiae aged cells, superoxide DHE fluorescence; active compounds read low. superoxide response (% of plate mean), % at 10 µM. 330,000 compounds, 0.18% hits. AID 2690;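 active = superoxide response under a set limit, about three screen SD below normal, cut at about 65% in these data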;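 also: yeast aged for seven days with compound at 30 °C before DHE staining; 100% = average MFI of all compound-treated wells on the plate with controls excluded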
SMARCA2 activ: activators of SMARCA2 function. MG213 cells, MMTV-luciferase reporter, dexamethasone, overnight. activation, % at 9.1 µM. 370,000 compounds, 1% hits; in the data active = activation above about 7.8%;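 also: 0% = vehicle wells and 100% = reference activator wells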
SR-BI HDL uptake: blocks mouse SR-BI lipid uptake from DiI-HDL. Q61009. ldlA[mSR-BI] CHO cells, DiI-HDL uptake fluorescence, 3 h. inhibition, % at 12.5 µM. 320,000 compounds, 0.96% hits. AID 488896;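 active = mean replicate inhibition of at least 70% and a set share of replicates each scoring 70 or more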;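 also: 0% = median of neutral control wells and 100% = median of positive control wells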
SR-BI uptake up: enhances SR-BI lipid uptake from DiI-HDL | 320,000 compounds, 0.096% hits | activation, % at 12.5 µM | CHO ldlA[mSR-BI] cells, DiI-HDL uptake fluorescence, 3 h; 100 = double the neutral-control signal;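 active = mean replicate activation of at least 60% and every replicate at or above 60%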;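 also: 0% = median plate neutral-control signal and 100% = twice that signal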
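material = CHO ldlA[mSR-BI] cells | medium = Ham's F12 with 0.5% BSA, HEPES 25 mM, pH 7.4 | reagent = fluorescent DiI-HDL, 10 µg/mL final | compound dosing = single-point compound dose | incubation = 3 h, 37 °C | measured by = bottom-read fluorescence, 550/595 nm | measure = HDL uptake via cellular fluorescence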
AHR act: activates the human aryl hydrocarbon receptor | P35869 | AHR-responsive luciferase reporter cells, luminescence | activation, % at 5 µM | 320,000 compounds, 2.5% hits; in the data active = activation above about 47%;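 also: 0% = vehicle wells and 100% = reference agonist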
Target sequence (P35869 whole entry, looked up): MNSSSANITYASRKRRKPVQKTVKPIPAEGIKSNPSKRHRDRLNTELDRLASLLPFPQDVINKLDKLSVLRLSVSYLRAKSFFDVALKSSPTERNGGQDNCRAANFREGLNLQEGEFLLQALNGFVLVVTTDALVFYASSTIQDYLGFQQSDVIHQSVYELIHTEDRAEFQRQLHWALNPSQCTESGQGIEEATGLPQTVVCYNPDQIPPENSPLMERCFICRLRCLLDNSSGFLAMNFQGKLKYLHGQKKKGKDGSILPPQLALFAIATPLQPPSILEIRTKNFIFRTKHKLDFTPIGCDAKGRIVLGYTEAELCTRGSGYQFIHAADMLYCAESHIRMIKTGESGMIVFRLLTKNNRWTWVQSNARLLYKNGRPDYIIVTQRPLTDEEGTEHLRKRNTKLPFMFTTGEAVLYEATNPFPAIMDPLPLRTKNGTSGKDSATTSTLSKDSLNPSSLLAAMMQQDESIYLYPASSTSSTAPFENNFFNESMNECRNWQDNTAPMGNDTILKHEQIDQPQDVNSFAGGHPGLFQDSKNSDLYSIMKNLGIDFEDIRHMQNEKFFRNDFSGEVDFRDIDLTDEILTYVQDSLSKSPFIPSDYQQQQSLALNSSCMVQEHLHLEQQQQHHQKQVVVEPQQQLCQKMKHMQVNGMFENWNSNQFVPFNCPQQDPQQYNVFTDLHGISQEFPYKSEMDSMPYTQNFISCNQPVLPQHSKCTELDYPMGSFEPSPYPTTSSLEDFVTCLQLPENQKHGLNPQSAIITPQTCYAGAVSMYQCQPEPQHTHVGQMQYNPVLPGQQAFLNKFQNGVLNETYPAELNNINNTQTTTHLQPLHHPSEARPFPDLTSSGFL
Hep lipid drop: hepatic lipid droplet formation modulation; AML12 mouse hepatocytes, oleate lipid droplets, BODIPY imaging; inhibition, % at 6.5 µM; 240,000 compounds, 0.4% hits; AID 1656;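 active = lipid droplet intensity inhibited by at least 50%, with more than 500 cells counted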
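Material: mouse AML12 hepatocyte cell line, fixed after treatment; Timing: compound with oleate, overnight; Technique: high-content imaging of BODIPY-stained droplets and DAPI nuclei; Probe or stimulus: oleate, 100 µM final; Dosing: compound at 6.5 µM only.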
SMARCA2 act conf: confirmation of SMARCA2 (BRM) function activators; shares compounds with SMARCA2 activ; MG213 cells, MMTV-luciferase with dexamethasone, luminescence, overnight; MG213 cells expressing E1A, Rb sequestered; DMSO wells 0%, reference activator 100%; activation, % at 9.1 µM; 3,500 compounds, 30% hits; AID 652260;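 active = activation above its plate's cutoff, the mean activation of tested wells plus 3 SD, cut at about 7.9% in these data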
GAL4-VP16 Luc: activates GAL4-VP16 luciferase, flagging SMARCA2 activator hits | 3,500 compounds, 41% hits | activation, % at 9.1 µM | HEK293 GAL4-VP16 pG5luc reporter, luciferase luminescence; scaled: DMSO wells 0%, SAHA wells 100% | shares compounds with SMARCA2 activ | AID 686939;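 active = activation above the solvent-only control well mean plus 3 SD, averaged across control plates, cut at about 5.2% in these data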
Numbers without * were called inactive; / = no result shown.

SMILES	Yeast superoxide	SMARCA2 activ	SR-BI HDL uptake	SR-BI uptake up	AHR act	Hep lipid drop	SMARCA2 act conf	GAL4-VP16 Luc
c1csc(-c2nc(-c3ccc(-c4ccon4)s3)no2)c1	124	8.9*	1	-1	19	1	6	9.7*
O=C(COn1nnc2ccccc21)N1CCN(Cc2ccccc2)CC1	104	10*	1	-1	1	3	4	5
O=C(CCn1c(=O)oc2ccccc21)Nc1ccccc1	102	9.0*	1	-1	11	/	-2	1
COc1ccc(C(=O)Nc2ccnn2C2CCN(C(=O)c3cnsn3)CC2)cc1	103	8.9*	-1	1	2	-14	-1	0
CCOc1ccc(OCc2ccc(C(=O)N3CCc4ccccc4C3)o2)cc1	127	13*	13	-13	4	/	6	4
Cc1ccc2nc(SCC(=O)N/N=C/c3ccco3)cc(C)c2c1	96	-1	16	-16	5	12	/	/
CCCCCCCCN1C(=O)[C@@H](CC(=O)N2CCCCC2)C[C@@]2(C(=O)OC)C1=C[C@H](C1CCCC1)O[C@@H]2C	/	-4	/	/	/	/	/	/
O=c1c(Cl)c(NCCCO)cnn1-c1nc2ccccc2[nH]1	101	22*	-27	27	38	/	17*	18*
Nc1nc2c(ncn2[C@@H]2O[C@H](C(=O)N[C@H](Cc3ccccc3)C(=O)NCc3ccc4c(c3)OCO4)[C@@H](O)[C@H]2O)c(=O)[nH]1	/	-6	/	/	/	/	/	/
Cc1cccc(-c2cc3nc4c(c(N5CCOCC5)n3n2)CCCC4)c1	131	6	53	-53	1	-4	/	/
CC(=O)Nc1sc2c(c1C#N)CCC(C)C2 (stereo unspecified)	107	-3	22	-22	6	20	/	/
C[C@H]1COc2cc(N3CCOCC3)ccc2S(=O)(=O)N1	/	-4	/	/	/	/	/	/
COc1ccc(N2CCN(c3cncc(C)n3)CC2)cc1	/	8.2*	/	/	/	/	-1	2
O=C(N/N=C/c1ccc(O)cc1)c1cncc(Br)c1	97	2	-2	2	19	-4	/	/
O=C(Nc1cc2c(cc1Br)OCCO2)c1cccs1	100	10*	8	-8	-1	11	3	9.0*
CN(C)CCNc1ccc(CO)c2sc3ccc(O)cc3c(=O)c12	/	14*	-7	7	/	/	5	11*
COc1cccc2cc(-c3nc(-c4cccs4)cs3)c(=O)oc12	102	8.6*	65	-65	48*	/	4	11*
COc1ccc(C(=O)Nc2ccc(N3CCN(C(=O)c4ccccc4C)CC3)cc2)cc1	103	-3	63	-63	-4	1	/	/
CC(=O)OC12CCCN(C1)/C(=C/c1cccc(Cl)c1)C2 (stereo unspecified)	/	0	/	/	/	/	/	/
COc1ccccc1OCc1cc(C(=O)N(C)CCC2CCCCO2)no1 (stereo unspecified)	97	11*	6	-6	53*	2	6	11*
CC(=O)N1CCCN(S(=O)(=O)c2ccc3c(c2)c(=O)n(C)c(=O)n3C)CC1	/	-3	/	/	/	/	/	/
O=c1c2cc(F)ccc2sn1-c1ccccc1Cl	/	9.0*	/	/	/	/	-2	0
N/N=C(/Cc1nc2ccccc2[nH]1)c1ccc([N+](=O)[O-])cc1	88	8.2*	40	-40	20	-36	4	5.9*
O=C(CSc1nnc(-c2ccc(Cl)cc2)n1Cc1ccco1)Nc1ccc(S(=O)(=O)Nc2nccs2)cc1	/	2	/	/	/	/	/	/
CC1(C)OC(=O)C2=C(CC(CCc3ccccc3)OC2c2ccc(F)cc2)O1 (stereo unspecified)	/	-4	/	/	/	/	/	/
SMILES	Yeast superoxide	SMARCA2 activ	SR-BI HDL uptake	SR-BI uptake up	AHR act	Hep lipid drop	SMARCA2 act conf	GAL4-VP16 Luc
CCc1cccc(NC(=S)N(CCN(C)C)C(C)c2ccncc2)c1 (stereo unspecified)	91	-2	/	/	2	-17	/	/
COc1ccccc1CNc1nc(=S)[nH]c2cc(OC)c(OC)cc12	70	0	8	-8	15	17	/	/
CCN(CC)c1ccc(/C=N/NC(=O)c2ccoc2C)cc1	114	11*	7	-7	-1	7	5	11*
CCOC(=O)C1=C(C(=O)OCC)C2N(Cc3ccccc3)c3ccccc3[C@@]23C[C@@H](C(=O)OC)N(S(=O)(=O)c2ccc(C(F)(F)F)cc2)C3=N1 (stereo partly specified)	/	5	/	/	/	/	/	/
CCC(C)(C(=O)NC1CCCCC1)N(Cc1ccco1)C(=O)CC1NC(=O)NC1=O (stereo unspecified)	106	8.4*	1	-1	1	-7	-3	0
O=C(Nc1ccccc1)C1COc2ccccc2O1 (stereo unspecified)	90	5	-24	24	1	1	/	/
CCc1c(C(=O)N/N=C/c2cn[nH]c2-c2ccc(F)cc2)csc1C	101	-4	12	-12	43	1	/	/
COc1ccc(C(=O)N=c2sc3c(C)ccc(OC)c3n2C)cc1	97	9.2*	77*	-77	56*	-10	7	9.8*
COc1ccccc1CNC(=O)NNC(=O)CCn1nc(C)c([N+](=O)[O-])c1C	/	1	/	/	/	/	/	/
COc1cccc(/C=C2\CC3(OC(=O)c4ccc(F)cc4)CCCN2C3)c1 (stereo unspecified)	/	-1	/	/	/	/	/	/
Cc1ccc2c(c1)C(=NC1CCCCC1)c1cc3ccccc3nc1-2	97	11*	-4	4	18	6	11*	7.6*
CC(Oc1ccc(Cl)cc1Cl)C(=O)NC1CCSC1=O (stereo unspecified)	99	8.3*	28	-28	1	6	1	1
CC(=O)Nc1cc(-c2cccc(C(=O)NCCN(C)C)c2)cn2c(-c3cccc(C(F)(F)F)c3)cnc12	/	22*	/	/	/	/	-15	2
O=C(NNC(=O)c1ccccc1Cl)c1ccncc1	94	8.7*	-16	16	-1	15	-4	0
Cc1ccc(-n2nc3c(c2NC(=O)c2ccco2)CS(=O)(=O)C3)cc1C	100	8.8*	9	-9	3	5	4	1
Cc1ccc2cc(NC(=O)c3ccccc3)ccc2n1	96	9.2*	-4	4	0	/	7	13*
COc1cc(NC(=O)C2CCCN(S(=O)(=O)c3ccc(C)c(C)c3)C2)cc(OC)c1 (stereo unspecified)	/	-1	/	/	/	/	/	/
O=C(Nc1nc2ccsc2c(=O)s1)c1ccc(Cl)cc1	95	14*	-3	3	6	-12	10*	9.1*
O=C(NCCN1CCC(Cc2ccccc2)CC1)C1CCCN(S(=O)(=O)c2ccccc2[N+](=O)[O-])C1 (stereo unspecified)	/	-6	/	/	/	/	/	/
O=C(N/N=C/C(Cl)=C\c1ccccc1)c1ccco1	92	12*	0	0	1	-3	7	8.3*
COc1ccc(N2CCN(c3ccc(Cl)nn3)CC2)cc1	100	-2	/	/	-8	-2	/	/
